High-throughput results from PubChem.
IDE cell inh – inhibitors of human insulin-degrading enzyme in cells | AID 434962 | 0.41% of 320,000 active | inhibition, % at 5.59 µM | HEK cells, FAbetaB cleavage, fluorescence polarization | P14735;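 active = percent inhibition above the average of all tested compounds plus 3 SD, set per screening campaign, cut at about 16% in these data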;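 also: IDE supplied by intact live HEK cells; FP after avidin binding of uncleaved biotin substrate so inhibition keeps polarization high; 0% = DMSO wells and 100% = 60 µM reference IDE inhibitor Ii1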
HNF4A DNA FP – change in binding of human HNF4 alpha to DNA | P41235 | HNF4a-FITC DNA binding, fluorescence polarization, 1 h | activity change, % at 10 µM | 0.3% of 360,000 active | AID 1224865; in the data active = activity change above about 30%, passing the limit was not always enough
Rpn11 block – blocks the human proteasome subunit Rpn11; O00487; human 26S proteasome, Ub4-pepOG fluorescence polarization; 20S core pre-blocked with epoxomicin; calls only at 20 µM; 0.59% of 360,000 active; AID 588493;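 active = inhibition at 20 µM, scaled to each plate's controls, above about 33%, limit read from the data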
Target sequence (O00487 whole entry, looked up): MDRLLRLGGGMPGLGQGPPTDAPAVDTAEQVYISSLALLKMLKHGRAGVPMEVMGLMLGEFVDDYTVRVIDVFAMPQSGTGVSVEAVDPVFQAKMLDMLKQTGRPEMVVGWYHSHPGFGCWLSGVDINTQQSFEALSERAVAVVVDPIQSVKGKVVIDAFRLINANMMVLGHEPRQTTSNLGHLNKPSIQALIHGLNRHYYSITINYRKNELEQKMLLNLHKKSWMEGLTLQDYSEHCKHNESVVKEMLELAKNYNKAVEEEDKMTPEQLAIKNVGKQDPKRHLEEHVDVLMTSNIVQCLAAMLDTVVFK
TPT1 inhibitor – C. albicans TPT1 enzyme inhibition. recombinant caTPT1, FP RNA substrate dephosphorylation. inhibition, % at 5 µM. 0.81% of 300,000 active;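 active = inhibition above the mean of all tested compounds plus 3 SD, set per screening campaign, cut at about 24% in these data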;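 also: plate controls were DMSO alone for no effect and ferristatin control at 100 nM for full effect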
IDE cell activ – activators of human insulin-degrading enzyme in cells; P14735; HEK cells, FAbeta-B cleavage, fluorescence polarization; 0% vehicle, 100% cell-free pure enzyme wells; activation, % at 5.96 µM; 0.073% of 340,000 active; AID 493087;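 active = activation above the mean of all tested compounds plus 3 SD, set per screening campaign, cut at about 17% in these data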
CSN deneddyl inh – CSN deneddylation inhibition | Q92905 | Purified CSN, SCF-Nedd8-OG deneddylation, fluorescence polarization | inhibition, % at 12.5 µM | 0.38% of 360,000 active;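 active = pattern-corrected inhibition above about 35%, with an unprinted fluorescence ratio check between 0.5 and 1.5, limit read from the data, passing the limit was not always enough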;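 also: 0% = enzyme with substrate and 100% = substrate without enzyme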
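Assay system: Purified human Csn5 enzyme expressed in HEK293T cells | Amount: Enzyme 0.24 nM | Measured by: Fluorescence polarization readout | Medium: Tris/NaCl/DTT buffer, pH 7.5 | Compound dosing: One concentration, 12.5 µM, 0.25% DMSO | Times: 90 min incubation of compound, enzyme and substrate at room temperature | Control set: no-enzyme wells high, enzyme-with-substrate wells low | Read-out: % inhibition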
caTPT1 confirm – TPT1 (C. albicans) inhibition, confirmation | shares compounds with TPT1 inhibitor | 74% of 2,400 active | AID 2149 | recombinant caTPT1, fluorescence polarization, RNase T1 coupled | inhibition, % at 5 µM;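 active = inhibition above the primary screen limit, the mean inhibition of all tested compounds plus 3 SD, cut at about 25% in these data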
RNase T1 inh – blocks Aspergillus oryzae RNase T1, a TPT1 counter-screen; shares compounds with TPT1 inhibitor; RNase T1 cleavage, fluorescence polarization, 1536-well; inhibition, % at 5 µM; 83% of 2,400 active;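 active = inhibition above the solvent-only control well mean plus 3 SD, limit set per screening run, cut at about 23% in these data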;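 also: plate controls were DMSO wells with enzyme for no effect and wells without RNase T1 for full effect; inhibitors block cleavage so intact labeled substrate keeps polarization high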
Target sequence (P00651 whole entry, looked up): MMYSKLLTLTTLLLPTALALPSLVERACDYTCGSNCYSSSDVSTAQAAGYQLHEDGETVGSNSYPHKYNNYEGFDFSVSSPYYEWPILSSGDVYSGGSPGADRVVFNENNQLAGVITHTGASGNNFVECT
Rpn11 confirm – Rpn11 inhibition confirmation, single concentration; 29% of 1,900 active; purified human 26S proteasome, Ub4-pepOG fluorescence polarization; proteasome pretreated with epoxomicin; shares compounds with Rpn11 block; inhibition, % at 20 µM
MMP-2 counter – MMP-2 (human) inhibition counter-screen; shares compounds with Rpn11 block; recombinant MMP-2, FRET peptide cleavage fluorescence; inhibition, % at 20 µM; 4% of 1,900 active;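 also: human MMP-2 activated beforehand with APMA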
Thrombin inh – thrombin (bovine) inhibition counter-screen. shares compounds with Rpn11 block. bovine thrombin cleavage of Ub4-pepOG, fluorescence polarization. inhibition, % at 20 µM. 13% of 1,900 active;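 active = mean inhibition at least 40% at 20 µM, or signal 3 deviations below plate average, so some actives read negative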;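 also: plate controls were thrombin with DMSO for no effect and buffer wells lacking thrombin for full effect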
Numbers without * were called inactive; i = inactive; . = no result shown; + = active, no number. Hits are enriched below; roughly 1.7% of the tested compounds scored in any of these assays. Rule as the data show it, unless noted: active = inhibition above about 40%; inactive = the rest.

SMILES	IDE cell inh	HNF4A DNA FP	Rpn11 block	TPT1 inhibitor	IDE cell activ	CSN deneddyl inh	caTPT1 confirm	RNase T1 inh	Rpn11 confirm	MMP-2 counter	Thrombin inh
C=CCn1c(=O)c(C=Nc2c(OC)cccc2[N+](=O)[O-])c(O)n(CCCC)c1=O	-4	21	+	51*	-10	10	30*	39*	53*	6	47*
CCN1C(=O)NC(=O)/C(=C/c2cc(C)n(-c3sc(C)c(C)c3C#N)c2C)C1=O	2	2	i	20	4	3	.	.	.	.	.
Cc1cccc(N2C(=O)NC(=O)/C(=C\c3ccc(N4CCOCC4)cc3)C2=O)c1	5	0	i	11	-8	2	.	.	.	.	.
C=CCn1c(=O)c(C=Nc2cccc([N+](=O)[O-])c2)c(O)n(CCCC)c1=O	7	31	+	113*	-2	30	36*	47*	46*	-20	31
O=C1NC(=O)N(CCc2ccc(F)cc2)C(=O)/C1=C/c1ccco1	9	-17	+	61*	2	43*	14	15	29	37	-1
COc1ccc2c(c1)[nH]c1c(C)nccc12	3	-1	i	0	6	1	.	.	.	.	.
O=C1CC(=O)N(c2ccccc2F)C(=O)N1	3	4	i	9	3	1	.	.	.	.	.
CC1CN(c2ccccn2)C(C)CN1C(=O)C(O)(c1ccccc1)c1ccccc1 (configuration not stated)	.	-2	i	.	-4	-3	.	.	.	.	.
N#CCCn1cc(C(=O)Nc2ccc(F)cc2)c(-c2ccc([N+](=O)[O-])cc2)n1	3	5	i	0	-3	-5	.	.	.	.	.
Cc1ccnc(-n2c(C)cc(C=C3C(=O)N(C)C(=S)N(C)C3=O)c2C)c1	3	4	+	52*	2	6	24	33*	-5	28	-42
Cn1cccc1/C=C1\C(=O)NC(=O)N(Cc2ccccc2Cl)C1=O	.	5	i	.	-4	13	.	.	.	.	.
COc1ccc2c3c([nH]c2c1)C(C)=NCC3	3	30	+	44*	0	12	18	31*	40	-2	30
NC(=O)CN1CCCC1=O	-1	-1	i	3	4	-1	.	.	.	.	.
COc1cc(/C=C/C(=O)c2c(O)n(CCc3ccccc3)c(=O)[nH]c2=O)ccc1O	11	3	+	63*	-8	13	69*	89*	61*	5	31
CN(C)c1ccc(/C=C2\C(=O)NC(=O)N(CCc3ccc(F)cc3)C2=O)cc1	1	10	+	30*	-2	22	67*	86*	10	1	-90
O=c1[nH]c(=S)n(C2CC2)c(O)c1C=NCC1CCCO1 (configuration not stated)	6	4	i	-3	10	-2	.	.	.	.	.
O=c1[nH]c(=O)n(-c2cccc(F)c2)c(O)c1/C=C1\C=Nc2ccccc21	2	-1	+	37*	-8	6	-57	-39	9	-22	3
